According to PMC10013843 (Molecular psychiatry, 2022):

Experiments:
[1] = test system: >30,000 proteins; assay: Collective screening and target deconvolution; assay type: binding
[2] = test system: NMDA receptors; assay: [^3H]MK-801 competition binding, rat brain membranes
[3] = test system: NMDAR; settings: cited from earlier work
[4] = after i.p. injection of antidepressant-relevant doses in mice; cited from earlier work
[5] = target: mGluR4 (Homo sapiens, UniProt Q14833); assay: mGluR functional assay; assay type: biochemical
mGluR4, sequence (Q14833 33-912): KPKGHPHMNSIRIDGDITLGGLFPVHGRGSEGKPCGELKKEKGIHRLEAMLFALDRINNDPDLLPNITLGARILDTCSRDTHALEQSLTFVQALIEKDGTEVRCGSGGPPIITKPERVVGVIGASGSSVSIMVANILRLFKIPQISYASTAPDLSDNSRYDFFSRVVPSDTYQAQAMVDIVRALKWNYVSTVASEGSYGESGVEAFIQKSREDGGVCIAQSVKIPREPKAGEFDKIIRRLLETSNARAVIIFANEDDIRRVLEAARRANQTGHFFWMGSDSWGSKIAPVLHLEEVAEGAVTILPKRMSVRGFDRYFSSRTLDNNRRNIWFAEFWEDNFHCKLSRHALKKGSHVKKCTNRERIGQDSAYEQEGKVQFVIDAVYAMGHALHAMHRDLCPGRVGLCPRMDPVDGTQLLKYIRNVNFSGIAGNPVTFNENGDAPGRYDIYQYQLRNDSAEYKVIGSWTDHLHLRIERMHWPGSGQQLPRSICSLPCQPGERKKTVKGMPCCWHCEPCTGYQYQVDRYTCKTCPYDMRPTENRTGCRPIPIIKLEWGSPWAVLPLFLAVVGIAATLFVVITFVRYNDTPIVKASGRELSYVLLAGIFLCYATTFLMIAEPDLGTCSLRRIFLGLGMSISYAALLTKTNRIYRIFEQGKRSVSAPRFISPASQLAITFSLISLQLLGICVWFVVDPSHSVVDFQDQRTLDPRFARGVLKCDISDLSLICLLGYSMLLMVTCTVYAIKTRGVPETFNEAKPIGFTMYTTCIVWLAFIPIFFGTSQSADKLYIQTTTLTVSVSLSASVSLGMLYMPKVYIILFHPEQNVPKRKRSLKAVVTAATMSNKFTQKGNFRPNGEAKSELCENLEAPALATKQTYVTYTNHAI

[6] = target: T1, HCN1 channel (Homo sapiens, UniProt O60741); assay: HCN1 channel functional interaction; assay type: biochemical
T1 sequence (O60741 1-890): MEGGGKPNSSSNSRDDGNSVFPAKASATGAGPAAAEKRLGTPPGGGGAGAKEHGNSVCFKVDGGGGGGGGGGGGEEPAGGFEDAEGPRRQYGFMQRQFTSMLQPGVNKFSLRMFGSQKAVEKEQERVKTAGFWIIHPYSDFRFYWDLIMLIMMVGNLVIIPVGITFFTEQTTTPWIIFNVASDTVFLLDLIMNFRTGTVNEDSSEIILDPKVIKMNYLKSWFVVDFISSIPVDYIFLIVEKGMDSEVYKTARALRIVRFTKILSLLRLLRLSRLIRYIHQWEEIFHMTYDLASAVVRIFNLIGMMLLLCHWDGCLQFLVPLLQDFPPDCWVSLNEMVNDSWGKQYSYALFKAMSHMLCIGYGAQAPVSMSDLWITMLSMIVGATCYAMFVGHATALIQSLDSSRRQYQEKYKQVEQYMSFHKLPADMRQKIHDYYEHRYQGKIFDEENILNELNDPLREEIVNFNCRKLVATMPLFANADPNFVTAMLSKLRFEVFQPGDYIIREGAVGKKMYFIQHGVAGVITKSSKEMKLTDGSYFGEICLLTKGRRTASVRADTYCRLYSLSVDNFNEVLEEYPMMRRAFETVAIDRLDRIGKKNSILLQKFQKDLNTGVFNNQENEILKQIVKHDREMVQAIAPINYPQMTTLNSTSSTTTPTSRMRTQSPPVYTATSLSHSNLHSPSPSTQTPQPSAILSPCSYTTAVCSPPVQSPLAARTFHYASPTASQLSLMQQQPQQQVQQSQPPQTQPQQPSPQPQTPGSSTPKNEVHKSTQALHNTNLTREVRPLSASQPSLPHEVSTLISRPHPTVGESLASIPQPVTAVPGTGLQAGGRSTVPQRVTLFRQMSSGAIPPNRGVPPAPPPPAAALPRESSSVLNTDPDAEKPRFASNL

[7] = target: KOR (OPRK1) (Homo sapiens, UniProt P41145); assay: cAMP BRET; assay type: cell-based; settings: HEK-293 cells, up to a concentration of 1 mM
KOR (OPRK1), sequence (P41145 whole entry): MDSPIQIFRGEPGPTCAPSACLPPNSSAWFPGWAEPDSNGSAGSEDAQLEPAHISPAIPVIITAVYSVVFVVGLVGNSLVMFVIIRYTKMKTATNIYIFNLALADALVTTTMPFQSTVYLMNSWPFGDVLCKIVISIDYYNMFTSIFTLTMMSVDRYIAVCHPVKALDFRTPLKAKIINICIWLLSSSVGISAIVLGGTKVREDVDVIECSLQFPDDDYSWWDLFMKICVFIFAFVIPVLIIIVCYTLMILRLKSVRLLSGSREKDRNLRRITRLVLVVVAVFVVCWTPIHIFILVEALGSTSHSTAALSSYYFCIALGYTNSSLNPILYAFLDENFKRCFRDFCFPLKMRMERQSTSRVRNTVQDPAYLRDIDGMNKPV
Procedure, shortened: (§1)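 HEK-293 cells (DMEM, 10% FBS, 37°C/5% CO2) were PEI-transfected with 5 μg untagged MOR, KOR or DOR plus 5 μg CAMYEL cAMP biosensor and used 48 h later. Cells were suspended in DPBS with 100 μM metabisulfite and 5.5 mM glucose and kept 45 min in the dark. Forskolin (10 μM) was added for 5 min, then coelenterazine H (5 μM) for 5 min, then compound. BRET (535/475 nm) was read 5 min later, forskolin-only background subtracted, and expressed as % of each receptor's maximum. Triplicates; 3–6 experiments for EC50/Emax.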

[8] = target: MOR (OPRM1) (Homo sapiens, UniProt P35372); assay: cAMP BRET; assay type: cell-based; settings: HEK-293 cells, up to a concentration of 1 mM
MOR (OPRM1), sequence (P35372 whole entry): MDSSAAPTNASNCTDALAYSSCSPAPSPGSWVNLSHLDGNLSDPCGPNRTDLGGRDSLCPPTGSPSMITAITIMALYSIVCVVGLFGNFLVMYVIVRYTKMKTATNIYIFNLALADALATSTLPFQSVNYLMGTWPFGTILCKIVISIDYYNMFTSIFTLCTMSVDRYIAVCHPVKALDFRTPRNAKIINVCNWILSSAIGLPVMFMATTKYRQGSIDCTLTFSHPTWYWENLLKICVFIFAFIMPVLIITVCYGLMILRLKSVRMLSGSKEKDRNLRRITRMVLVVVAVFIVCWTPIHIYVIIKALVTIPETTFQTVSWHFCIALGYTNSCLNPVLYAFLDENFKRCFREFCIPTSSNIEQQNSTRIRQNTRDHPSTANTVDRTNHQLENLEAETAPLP
Procedure, shortened: as §1

[9] = target: estrogen receptor alpha (ERα) (Homo sapiens, UniProt P03372); assay: Screening and target deconvolution experiments; assay type: binding
estrogen receptor alpha (ERα), sequence (P03372 whole entry): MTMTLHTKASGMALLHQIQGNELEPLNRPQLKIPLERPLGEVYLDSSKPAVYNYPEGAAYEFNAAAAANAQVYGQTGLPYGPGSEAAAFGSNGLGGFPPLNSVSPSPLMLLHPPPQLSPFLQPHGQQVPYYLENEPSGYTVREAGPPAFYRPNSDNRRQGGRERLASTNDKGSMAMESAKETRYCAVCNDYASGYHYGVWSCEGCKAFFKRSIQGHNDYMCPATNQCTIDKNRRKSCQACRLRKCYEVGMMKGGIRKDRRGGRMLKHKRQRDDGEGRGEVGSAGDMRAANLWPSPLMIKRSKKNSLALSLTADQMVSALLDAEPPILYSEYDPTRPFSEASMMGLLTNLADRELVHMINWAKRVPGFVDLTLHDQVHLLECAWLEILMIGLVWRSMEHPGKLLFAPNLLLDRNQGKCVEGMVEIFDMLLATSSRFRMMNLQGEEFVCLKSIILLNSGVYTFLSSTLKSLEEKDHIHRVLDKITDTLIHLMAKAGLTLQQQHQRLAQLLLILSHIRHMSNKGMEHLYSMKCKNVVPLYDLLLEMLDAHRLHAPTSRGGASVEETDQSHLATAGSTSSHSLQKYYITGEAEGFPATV

[10] = test system: mice; assay: Forced swimming test; assay type: in vivo, mouse; settings: 24 hours after
Procedure, shortened: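 Male CD-1 mice (35–40 g, n = 8/condition) received a single IP dose of test compound (1, 3 or 10 mg/kg) or saline 24 h before a 6-min swim under 800 lux. Cylinders were 30 cm high × 20 cm diameter, holding 15 cm of water at 23 ± 1°C. A blinded observer scored immobility from video over the last 4 min.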

[11] = test system: mice; assay: Open-field locomotor activity; assay type: in vivo, mouse; settings: male mice; single 10, 30, 65 mg/kg IP
[12] = target: tropomyosin receptor kinase B (TrkB) (Homo sapiens, UniProt Q16620); assay: Screening and target deconvolution experiments; assay type: binding
tropomyosin receptor kinase B (TrkB), sequence (Q16620 32-822): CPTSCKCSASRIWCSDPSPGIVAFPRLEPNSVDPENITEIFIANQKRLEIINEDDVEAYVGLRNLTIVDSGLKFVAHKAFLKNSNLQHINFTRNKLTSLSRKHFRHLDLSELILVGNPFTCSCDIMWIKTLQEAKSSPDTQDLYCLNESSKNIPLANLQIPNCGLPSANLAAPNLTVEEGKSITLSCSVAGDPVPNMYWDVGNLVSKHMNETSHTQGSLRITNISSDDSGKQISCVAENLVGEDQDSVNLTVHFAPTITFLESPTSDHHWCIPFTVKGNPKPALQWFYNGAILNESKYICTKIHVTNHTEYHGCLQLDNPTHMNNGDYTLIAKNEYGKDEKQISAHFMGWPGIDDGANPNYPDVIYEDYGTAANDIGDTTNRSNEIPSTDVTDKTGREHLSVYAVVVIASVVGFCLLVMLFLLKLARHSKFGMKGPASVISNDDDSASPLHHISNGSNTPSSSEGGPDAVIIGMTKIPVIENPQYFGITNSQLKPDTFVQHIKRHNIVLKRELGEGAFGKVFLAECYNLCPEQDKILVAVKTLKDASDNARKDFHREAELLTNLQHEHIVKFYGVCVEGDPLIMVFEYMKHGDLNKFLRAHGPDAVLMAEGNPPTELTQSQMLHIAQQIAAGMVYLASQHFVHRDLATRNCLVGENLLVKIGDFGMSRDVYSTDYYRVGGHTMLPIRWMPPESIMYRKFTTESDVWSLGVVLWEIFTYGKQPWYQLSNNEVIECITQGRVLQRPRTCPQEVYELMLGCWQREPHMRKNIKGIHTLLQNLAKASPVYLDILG

[13] = test system: opioid receptors; settings: cited from earlier work
[14] = after administration of antidepressant-like doses; cited from earlier work
[15] = target: NK1R (Rattus norvegicus, UniProt P14600); assay: [^3H]-Substance P binding, rat whole brain membrane homogenates
NK1R, sequence (P14600 whole entry): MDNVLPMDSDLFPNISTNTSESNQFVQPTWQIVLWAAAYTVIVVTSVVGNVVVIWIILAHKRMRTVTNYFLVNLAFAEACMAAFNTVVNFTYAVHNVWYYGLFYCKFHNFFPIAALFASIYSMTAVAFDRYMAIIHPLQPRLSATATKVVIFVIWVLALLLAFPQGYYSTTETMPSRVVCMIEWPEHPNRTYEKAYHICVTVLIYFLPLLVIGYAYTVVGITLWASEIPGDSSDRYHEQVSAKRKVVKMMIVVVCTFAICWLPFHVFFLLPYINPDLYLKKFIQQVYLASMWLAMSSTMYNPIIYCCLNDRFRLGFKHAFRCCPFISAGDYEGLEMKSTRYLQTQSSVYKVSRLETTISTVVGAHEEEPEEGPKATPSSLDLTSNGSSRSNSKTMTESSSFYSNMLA

[16] = target: mu-opioid receptors, MOR (Rattus norvegicus, UniProt P33535); assay: [^3H]DAMGO competition binding, rat brain membranes
mu-opioid receptors, MOR, sequence (P33535 whole entry): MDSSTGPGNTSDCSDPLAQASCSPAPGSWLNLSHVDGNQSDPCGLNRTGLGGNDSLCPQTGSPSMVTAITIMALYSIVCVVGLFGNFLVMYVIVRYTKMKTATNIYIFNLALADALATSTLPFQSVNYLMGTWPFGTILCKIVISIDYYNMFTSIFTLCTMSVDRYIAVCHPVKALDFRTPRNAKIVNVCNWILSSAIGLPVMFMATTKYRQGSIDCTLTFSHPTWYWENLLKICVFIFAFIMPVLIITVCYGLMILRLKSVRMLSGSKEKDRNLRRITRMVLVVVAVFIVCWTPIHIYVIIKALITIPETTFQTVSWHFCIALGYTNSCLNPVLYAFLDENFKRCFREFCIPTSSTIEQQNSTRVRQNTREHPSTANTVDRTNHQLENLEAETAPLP

[17] = target: mGluR6 (Homo sapiens, UniProt O15303); assay: mGluR functional assay; assay type: biochemical
mGluR6, sequence (O15303 25-877): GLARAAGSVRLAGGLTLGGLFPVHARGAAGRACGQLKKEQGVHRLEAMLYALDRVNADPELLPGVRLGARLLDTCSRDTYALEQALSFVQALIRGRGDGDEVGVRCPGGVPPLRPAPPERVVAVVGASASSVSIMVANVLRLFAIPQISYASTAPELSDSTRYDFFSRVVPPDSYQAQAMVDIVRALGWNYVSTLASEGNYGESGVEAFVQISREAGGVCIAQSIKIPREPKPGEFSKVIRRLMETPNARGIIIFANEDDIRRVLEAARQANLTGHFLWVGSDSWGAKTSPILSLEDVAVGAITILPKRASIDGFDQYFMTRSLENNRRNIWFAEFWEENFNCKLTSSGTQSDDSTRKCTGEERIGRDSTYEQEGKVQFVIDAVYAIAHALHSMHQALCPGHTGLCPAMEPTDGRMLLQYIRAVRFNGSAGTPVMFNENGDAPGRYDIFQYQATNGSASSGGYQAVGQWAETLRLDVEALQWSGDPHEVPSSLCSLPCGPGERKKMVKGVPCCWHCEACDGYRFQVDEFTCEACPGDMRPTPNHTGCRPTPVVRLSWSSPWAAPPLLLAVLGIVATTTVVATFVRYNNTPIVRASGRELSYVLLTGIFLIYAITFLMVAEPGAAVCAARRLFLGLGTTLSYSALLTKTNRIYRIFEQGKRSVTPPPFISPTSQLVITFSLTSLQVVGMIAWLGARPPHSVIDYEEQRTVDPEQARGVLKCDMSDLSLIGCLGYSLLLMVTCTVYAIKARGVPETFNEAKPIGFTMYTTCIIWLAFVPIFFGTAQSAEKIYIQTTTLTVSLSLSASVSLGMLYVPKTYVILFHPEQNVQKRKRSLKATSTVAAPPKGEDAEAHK

[18] = test system: mice; settings: cited from earlier work
[19] = test system: opioid receptors; settings: not tested experimentally; cited from earlier work
[20] = target: mGluR1 (Homo sapiens, UniProt Q13255); assay: mGluR functional assay; assay type: biochemical
[21] = test system: rats; assay: [^18F]-FDG PET brain metabolic mapping; assay type: in vivo, rat; settings: 10 mg/kg i.v. infusion in 40 min
Procedure, shortened: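 Rats were handling- and arena-habituated and fasted 16 h. Awake in an open field, they received a continuous IV infusion of buffered saline (n = 4) or test compound (10 mg/kg over 40 min, n = 5). Ten min after infusion start, [18F]-FDG (13 MBq) was given IP. Rats were anesthetized 30 min later and brains PET-scanned. SUVR images used whole brain as reference, analysed voxel-wise and by atlas-based ROIs.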

Which results are given for `N[C@@]1(c2ccccc2Cl)CCC[C@@H](O)C1=O` [(2R,6R)-HNK, (2R,6R)-hydroxynorketamine]?
direct protein interactions, all screens together [1]: failed to identify any (2R,6R)-HNK-protein interactions; displacement of [^3H]MK-801 (NMDAR binding) ([2]; concentrations up to 100 μM): no displacement; displacement of [^3H]MK801 binding ([2]; rat brain membranes): failed to displace; effect on NMDAR function ([3]; 10 μM, cultured hippocampal neurons): no effect; reduction in synaptic NMDAR currents ([3]; 50 μM): ~ 40%; maximum extracellular concentration in the hippocampus [4]: ~ 8 μM; effect in functional assay at mGluR4 [5]: no effects; interaction with the HCN1 channel [6]: neither (2R,6R)-HNK nor ketamine interacted; cAMP response (inhibition of cAMP accumulation) [7]: did not induce any cAMP response; cAMP response (inhibition of cAMP accumulation) [8]: did not induce any cAMP response; interaction with ERα [9]: failed to interact; immobility time in forced swimming test, difference from vehicle ([10]; 1 mg/kg IP): but not 1 mg/kg; immobility time in forced swimming test ([10]; 3 or 10 mg/kg IP, single administration): reduced immobility time; locomotor activity, acute [11]: did not alter locomotor activity; interaction with TrkB [12]: failed to interact; functional properties at opioid receptors [13]: inverse agonist properties; concentration achieved in the brain [14]: ~ 10 μM; [^3H]-Substance P binding [15]: did not alter; binding to opioid receptors (MOR) ([16]; concentrations up to 100 μM): does not bind; MOR binding, displacement of [^3H]DAMGO ([16]; rat brain membranes): failed to displace; effect in functional assay at mGluR6 [17]: no effects; pain reduction after naloxone pretreatment [18]: not blocked by naloxone pretreatment; affinity for opioid receptors by computational modeling [19]: high (i.e. in the nanomolar range) affinity; effect in functional assay at mGluR1 [20]: no effects; metabolic activity in the PFC [21]: did not see any metabolic activity; regional metabolic connectivity profile [21]: closely resembled the saline condition; brain metabolic activity ([^18F]-FDG uptake), voxel-wise analysis ([21]; insula, nucleus accumbens, globus pallidus, thalamus, cortices, cerebellum): mild but significant increase; FDG uptake in the nucleus accumbens, ROI-based ([21]; vs saline): ~ 10 % increase
